Reference: ChEMBL document CHEMBL1143159, “Indole-2-amide based biochemical antagonist of Dishevelled PDZ domain interaction down-regulates Dishevelled-driven Tcf transcriptional activity” (Bioorg Med Chem Lett, 2008)
Activity calls are given as the source filed them. The calls are words filed in the database; no cut-off is given here.

How the values were obtained:
BJ [1] = assay: Induction of apoptosis in human BJ cells assessed as caspase 7 activation at 100 uM after 2 days; type: functional, cell-based
In short: (§1)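 HepG2 hepatocellular carcinoma, Rh30 rhabdomyosarcoma and hTERT-immortalized BJ foreskin fibroblast cells were exposed to compound at 100 μM for 2 days. Caspase-3/7 activity was then read with Caspase3/7-Glo reagent and expressed as a proportion of the DMSO control (set to 1), as the mean of three independent experiments.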

SJRH30 [2] = assay: Induction of apoptosis in human Rh30 cells assessed as caspase 3 activation at 100 uM after 2 days; type: functional, cell-based; in short: as §1
HepG2 [3] = assay: Induction of apoptosis in human HepG2 cells assessed as caspase 3 activation at 100 uM after 2 days; type: functional, cell-based; in short: as §1
HepG2 [4] = assay: Induction of apoptosis in human HepG2 cells assessed as caspase 7 activation at 100 uM after 2 days; type: functional, cell-based; in short: as §1
[5] = target: T1, Segment polarity protein dishevelled homolog DVL-3 (Homo sapiens, UniProt Q92997); assay: Antagonist activity at human Dvl3 assessed as inhibition of interaction between Dvl3 PDZ domain and […] by alphaScreen assay; type: functional
T1 sequence (Q92997 whole entry): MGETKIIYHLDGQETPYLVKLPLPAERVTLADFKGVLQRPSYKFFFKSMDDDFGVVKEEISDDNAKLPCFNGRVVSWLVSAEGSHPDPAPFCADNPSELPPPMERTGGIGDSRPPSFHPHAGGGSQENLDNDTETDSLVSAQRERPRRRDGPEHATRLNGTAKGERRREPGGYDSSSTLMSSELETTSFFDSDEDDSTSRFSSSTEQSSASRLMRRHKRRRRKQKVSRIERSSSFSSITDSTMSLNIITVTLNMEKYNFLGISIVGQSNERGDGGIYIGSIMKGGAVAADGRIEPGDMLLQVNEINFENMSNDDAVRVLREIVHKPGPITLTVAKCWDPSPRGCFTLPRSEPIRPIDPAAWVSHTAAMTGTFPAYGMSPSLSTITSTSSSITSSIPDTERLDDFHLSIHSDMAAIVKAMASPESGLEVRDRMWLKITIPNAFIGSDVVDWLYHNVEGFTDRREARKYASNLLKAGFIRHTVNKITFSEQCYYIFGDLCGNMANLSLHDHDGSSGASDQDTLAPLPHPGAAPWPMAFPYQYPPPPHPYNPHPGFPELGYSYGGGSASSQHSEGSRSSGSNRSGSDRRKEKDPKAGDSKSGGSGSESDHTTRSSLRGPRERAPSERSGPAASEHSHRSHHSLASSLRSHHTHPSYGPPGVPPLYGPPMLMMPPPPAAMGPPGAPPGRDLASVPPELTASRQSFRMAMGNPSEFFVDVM
In short: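 Competitive AlphaScreen energy-transfer assay for binding of the Dvl PDZ domain to the Fz7 PDZ-binding region. IC50 fitted from binding curves, each the mean of three independent experiments.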

BJ [6] = assay: Induction of apoptosis in human BJ cells assessed as caspase 3 activation at 100 uM after 2 days; type: functional, cell-based; in short: as §1
SJRH30 [7] = assay: Induction of apoptosis in human Rh30 cells assessed as caspase 7 activation at 100 uM after 2 days; type: functional, cell-based; in short: as §1
[8] = target: T2, Segment polarity protein dishevelled homolog DVL-1 (Homo sapiens, UniProt O14640); assay: Antagonist activity at human Dvl1 assessed as inhibition of interaction between Dvl1 PDZ domain and […] by alphaScreen assay; type: functional
T2 sequence (O14640 whole entry): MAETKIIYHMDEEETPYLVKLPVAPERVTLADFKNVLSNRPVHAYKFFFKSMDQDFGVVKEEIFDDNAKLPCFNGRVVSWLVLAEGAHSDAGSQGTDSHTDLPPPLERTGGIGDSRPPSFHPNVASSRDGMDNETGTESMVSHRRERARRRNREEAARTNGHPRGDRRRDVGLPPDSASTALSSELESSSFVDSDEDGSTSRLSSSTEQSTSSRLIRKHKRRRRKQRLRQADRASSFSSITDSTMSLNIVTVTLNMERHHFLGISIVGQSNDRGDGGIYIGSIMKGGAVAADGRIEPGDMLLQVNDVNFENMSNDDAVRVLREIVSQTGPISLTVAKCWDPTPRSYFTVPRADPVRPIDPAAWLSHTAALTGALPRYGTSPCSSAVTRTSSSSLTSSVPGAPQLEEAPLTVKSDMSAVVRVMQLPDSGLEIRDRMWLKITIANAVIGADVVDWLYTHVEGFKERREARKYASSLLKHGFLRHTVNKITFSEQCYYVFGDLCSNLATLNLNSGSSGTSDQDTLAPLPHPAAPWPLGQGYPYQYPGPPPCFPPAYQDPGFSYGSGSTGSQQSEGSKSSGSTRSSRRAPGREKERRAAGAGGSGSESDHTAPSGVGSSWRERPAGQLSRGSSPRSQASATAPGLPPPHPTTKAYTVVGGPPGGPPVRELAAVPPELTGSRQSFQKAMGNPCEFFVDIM

Structure (SMILES) | IC50 [5] [µM] | IC50 [8] [µM] | Activity (BJ [1]) | Activity (SJRH30 [2]) | Activity (HepG2 [3]) | Activity (HepG2 [4]) | Activity (BJ [6]) | Activity (SJRH30 [7])
Cc1cc2[nH]c(C(=O)NC(C)(C)C)c(CCc3ccccc3)c2cc1C(=O)O | > 500 | > 500 | – | – | – | – | – | –
CCCNC(=O)c1[nH]c2cc(C)c(C(=O)O)cc2c1CCc1ccccc1 | > 500 | > 500 | – | – | – | – | – | –
Cc1cc2[nH]c(C(=O)NCC3CCCCC3)c(CCc3ccccc3)c2cc1C(=O)O | 309 | – | – | – | – | – | – | –
Cc1cc2[nH]c(C(=O)NCc3ccccc3)c(CCc3ccccc3)c2cc1C(=O)O | 291 | – | inactive | Active | Active | Active | inactive | Active
Cc1cc2[nH]c(C(=O)NCC3CC3)c(CCc3ccccc3)c2cc1C(=O)O | > 500 | > 500 | – | – | – | – | – | –
Cc1cc2[nH]c(C(=O)NCCC(=O)O)c(CCc3ccccc3)c2cc1C(=O)O | > 500 | > 500 | – | – | – | – | – | –

The next molecules have a lower IC50 [5] than those just listed; values first:

IC50 [5] [µM] | IC50 [8] [µM] | Structure (SMILES) | Activity (BJ [1]) | Activity (SJRH30 [2]) | Activity (HepG2 [3]) | Activity (HepG2 [4]) | Activity (BJ [6]) | Activity (SJRH30 [7])
160 | – | CCC(C)CNC(=O)c1[nH]c2cc(C)c(C(=O)O)cc2c1CCc1ccccc1 (stereo not drawn) | inactive | Active | Active | Active | inactive | Active
57 | – | COC(=O)c1cc2c(CCc3ccccc3)c(C(=O)NC3CCCCC3)[nH]c2cc1C | – | – | – | – | – | –
23 | – | Cc1cc2[nH]c(C(=O)NC3CCCCC3)c(CCc3ccccc3)c2cc1C(=O)O | inactive | Active | Active | Active | inactive | Active
92 | – | Cc1cc2c(cc1C(=O)O)c(CCc1ccccc1)c(C(=O)NC1CCCCC1)n2C | inactive | Active | Active | Active | inactive | Active
